Assay results pooled from the literature.
Each line is one published result; the experiments were not run side by side.

SMILES | target or system | assay | test system | setting | endpoint | value
CC(=NNC(=O)COc1ccc2c(C)c(Cc3ccccc3)c(=O)oc2c1C)c1ccc(Br)cc1 | HCT-116 | cell growth or viability, MTT | – | 0.2 µg/mL | viability | 66%
C=CC(=O)c1cccnc1Nc1cccc(C(F)(F)F)c1 | U-87 MG | cell growth or viability, SRB | – | 48 h | GI50 | 7.51 µM
Cc1cc(C)c(C#N)c(SCC(=O)c2ccccn2)n1 | Leishmania infantum | parasite growth | mouse Macrophage | intracellular, amastigote | EC50 | 45.5 µM
Cc1[nH]c(C(=O)Nc2ccc(C(=O)NCC(=O)O)cc2N2CC[C@@H](N)C2)c(Cl)c1Cl.Cl | Klebsiella aerogenes | microbial growth, broth dilution | ATCC13408 | – | MIC | > 32 µg/mL
C=CC(=O)NC1CCN(c2ncc3ncnc(Nc4ccc(Oc5ccc6c(c5)ncn6C)c(C)c4)c3n2)CC1 | EKVX | cell growth or viability | – | – | EC50 | 0.0025 µM
Cl.N[C@@H]1CCN(c2cc(C(=O)NCC(=O)O)ccc2NC(=O)c2cc(Br)c(Br)[nH]2)C1 | Klebsiella aerogenes | microbial growth, broth dilution | ATCC13408 | – | MIC | > 32 µg/mL
Cc1cc(C)c(C#N)c(SCC(=O)c2ccccc2C)n1 | Leishmania infantum | parasite growth | mouse Macrophage | intracellular, amastigote | EC50 | 7.38 µM
CC(C)(C)OC(=O)N[C@H]1CCN(c2cc(C(=O)NCC(=O)O)ccc2NC(=O)c2cc(Br)c(Br)[nH]2)C1 | Klebsiella aerogenes | microbial growth, broth dilution | ATCC13408 | – | MIC | > 32 µg/mL
Cc1cc(C)c(C#N)c(OCC(=O)c2ccccc2)n1 | Leishmania infantum | parasite growth | mouse Macrophage | intracellular, amastigote | EC50 | > 64 µM
O=C(O)c1cccnc1Nc1cccc(C(F)(F)F)c1 | U-87 MG | cell growth or viability, SRB | – | 48 h | GI50 | > 30 µM
COc1ccc(C(=O)CSc2nc(C)cc(C)c2C#N)cc1 | Leishmania infantum | parasite growth | mouse Macrophage | intracellular, amastigote | EC50 | 25.2 µM
C=CC(=O)c1cccnc1Nc1cc(C(F)(F)F)ccc1OC | U-87 MG | cell growth or viability, SRB | – | 48 h | GI50 | 7.72 µM
